Consider 28 compounds from ChEMBL document CHEMBL3351534, “Design, synthesis and antimycobacterial evaluation of 1-(4-(2-substitutedthiazol-4-yl)phenethyl)-4-(3-(4-substitutedpiperazin-1-yl)alkyl)piperazine hybrid analogues” (Eur J Med Chem, 2014).

A short description of series [1]: Toxicity against mouse RAW264.7 cells assessed as inhibition of cell viability after 72 hrs by MTT assay. In kind it is cell-based. In outline: (§1)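 RAW 264.7 cells were exposed to compounds for 72 h. Viability was then scored by the cells' conversion of MTT into a formazan product, using a non-radioactive cell proliferation kit. Results were expressed as percentage growth inhibition at a single high concentration and as an approximate IC50.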

Series [2] is described as follows: Selectivity index, ratio of IC50 for mouse RAW264.7 cells to MIC for Mycobacterium tuberculosis H37Rv. The class given is toxicity. As to conditions: read-out: Selectivity Index. The procedure, abridged: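 SI = IC50/MIC. IC50 comes from an MTT assay on RAW 264.7 cells, with viability read as conversion of MTT to formazan after 72 h exposure and % inhibition recorded at 50 µg/mL. MIC comes from the M. tuberculosis H37Rv MABA (5 days at 37 °C, Alamar Blue colour read-out).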

In series [3] the test system is Mycobacterium tuberculosis. As to the kind of experiment: Antimycobacterial activity against Mycobacterium tuberculosis H37Rv assessed as inhibition of microbial growth at 3.125 ug/mL after 5 days by MABA method. In kind it is functional. The conditions noted are these: 120 h. In outline: (§2)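 MABA in 96-well plates against M. tuberculosis H37Rv. Compounds serially diluted 1:2 across columns, inoculum added, with medium-only and 3–5% DMSO solvent controls. Incubated 37 °C for 5 days. A 1:1 mix of 10× Alamar Blue and 10% Tween 80 was added and plates were reincubated 24 h at 37 °C. Blue read as no growth, pink as growth. MIC read from colour.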

In series [4] the test system is Mycobacterium tuberculosis. Description: Antimycobacterial activity against Mycobacterium tuberculosis H37Rv after 5 days by MABA method. The class given is functional. As to conditions: 120 h. The procedure, abridged:
as §2

Series [5] is described as follows: Toxicity against mouse RAW264.7 cells assessed as inhibition of cell viability at 50 ug/mL after 72 hrs by MTT assay. The class given is cell-based. As to conditions: read-out: INH. In outline: as §1
Series [6] has as its system Mycobacterium tuberculosis. Description: Antimycobacterial activity against Mycobacterium tuberculosis H37Rv assessed as inhibition of microbial growth at 6.25 ug/mL after 5 days by MABA method. The class given is functional. The conditions noted are these: 120 h. In outline:
as §2

Series [7] relates to Mycobacterium tuberculosis. As to the kind of experiment: Antimycobacterial activity against Mycobacterium tuberculosis H37Rv assessed as inhibition of microbial growth at 1.56 ug/mL after 5 days by MABA method. In kind it is functional. As to conditions: 120 h. In outline: as §2

≈ marks a conversion by molar mass, not a printed value.

For the compound `Nc1nc(-c2ccc(CCN3CCN(CCCN4CCN(c5ccccn5)CC4)CC3)cc2)cs1`, the IC50 at 72 h in series [1] is over 50 µg/mL. Besides, in series [2], the selectivity ratio is over 15. Also, the inhibition at 3.125 µg/mL in series [3] was determined as 99%. Further, the minimum inhibitory concentration (MIC) in series [4] was determined as 3.12 µg/mL (≈ 6.36 µM). The cytotoxicity at 72 h, 50 ug/mL in series [5] came to 38.1%.

Consider `Cc1nc(-c2ccc(CCN3CCN(CCCN4CCN(c5ccccc5)CC4)CC3)cc2)cs1`, for which, in series [4], it took 25 µg/mL (≈ 51 µM) to inhibit growth (MIC).

Consider `Cc1nc(-c2ccc(CCN3CCN(CCCN4CCN(C(c5ccccc5)c5ccccc5)CC4)CC3)cc2)cs1`, for which the IC50 at 72 h in series [1] was over 50 µg/mL. Also, in series [2], the selectivity ratio was over 7. In series [4], the MIC was determined as 6.25 µg/mL (≈ 10.8 µM). Moreover, in series [5], the cytotoxicity at 72 h, 50 ug/mL amounted to 42.8%. The inhibition at 6.25 µg/mL in series [6] is 99%.

`CNc1nc(-c2ccc(CCN3CCN(CCCN4CCN(c5ccccc5Cl)CC4)CC3)cc2)cs1`: in series [4], the MIC is 12.5 µg/mL (≈ 23.2 µM).

As to `CNc1nc(-c2ccc(CCN3CCN(CCCCN4CCN(c5ccccn5)CC4)CC3)cc2)cs1`, in series [4], the minimal inhibitory concentration (MIC) was 25 µg/mL (≈ 48.1 µM).

On to `CNc1nc(-c2ccc(CCN3CCN(CCCCN4CCN(C(c5ccccc5)c5ccccc5)CC4)CC3)cc2)cs1`, for which the lowest concentration to inhibit growth in series [4] (MIC) was 50 µg/mL (≈ 82.1 µM).

Turning to `CNc1nc(-c2ccc(CCN3CCN(CCCN4CCN(C(c5ccccc5)c5ccccc5)CC4)CC3)cc2)cs1`, the inhibition at 1.56 µg/mL in series [7] was 99%. In series [1], the IC50 at 72 h was over 50 µg/mL. The selectivity ratio in series [2] is over 30. In series [4], this compound displayed an MIC of 1.56 µg/mL (≈ 2.62 µM). The cytotoxicity at 72 h, 50 ug/mL in series [5] amounted to 31.8%.

Turning to `Nc1nc(-c2ccc(CCN3CCN(CCCCN4CCN(c5ccccn5)CC4)CC3)cc2)cs1`, the lowest concentration to inhibit growth in series [4] (MIC) was 12.5 µg/mL (≈ 24.7 µM).

In the case of `Nc1nc(-c2ccc(CCN3CCN(CCCCN4CCN(C(c5ccccc5)c5ccccc5)CC4)CC3)cc2)cs1`, in series [1], the IC50 at 72 h is over 50 µg/mL. Moreover, in series [2], the selectivity ratio was over 15. Also, in series [3], the inhibition at 3.125 µg/mL was 99%. Besides, inhibition of growth in series [4] (MIC) required 3.12 µg/mL (≈ 5.25 µM). For the same compound, the cytotoxicity at 72 h, 50 ug/mL in series [5] came to 46.4%.

In turn, `Cc1nc(-c2ccc(CCN3CCN(CCCN4CCN(c5ccccn5)CC4)CC3)cc2)cs1` had an MIC in series [4] of 50 µg/mL (≈ 102 µM).

In series [4], `Cc1nc(-c2ccc(CCN3CCN(CCCN4CCN(c5ccccc5Cl)CC4)CC3)cc2)cs1` had an MIC of 50 µg/mL (≈ 95.4 µM).

In turn, `CNc1nc(-c2ccc(CCN3CCN(CCCCN4CCN(c5ccc([N+](=O)[O-])cc5)CC4)CC3)cc2)cs1` gave an MIC in series [4] of 50 µg/mL (≈ 88.7 µM).

Consider `Nc1nc(-c2ccc(CCN3CCN(CCCCCN4CCN(c5ccc([N+](=O)[O-])cc5)CC4)CC3)cc2)cs1`, for which the IC50 at 72 h in series [1] was over 50 µg/mL. Also, the selectivity ratio in series [2] is over 7. In addition, the MIC in series [4] is 6.25 µg/mL (≈ 11.1 µM). In addition, the cytotoxicity at 72 h, 50 ug/mL in series [5] is 44.6%. Further, in series [6], the inhibition at 6.25 µg/mL is 99%.

Take `Nc1nc(-c2ccc(CCN3CCN(CCCCN4CCN(c5ccccc5Cl)CC4)CC3)cc2)cs1`: the MIC in series [4] is 50 µg/mL (≈ 92.7 µM).

In series [4], `Cc1nc(-c2ccc(CCN3CCN(CCCN4CCN(c5ccc([N+](=O)[O-])cc5)CC4)CC3)cc2)cs1` gave an MIC of 50 µg/mL (≈ 93.5 µM).

In the case of `Nc1nc(-c2ccc(CCN3CCN(CCCN4CCN(c5ccccc5Cl)CC4)CC3)cc2)cs1`, the MIC in series [4] was found to be 50 µg/mL (≈ 95.2 µM).

For the compound `CNc1nc(-c2ccc(CCN3CCN(CCCCN4CCN(c5ccccc5Cl)CC4)CC3)cc2)cs1`, in series [1], the IC50 at 72 h is over 50 µg/mL. In addition, in series [2], the selectivity ratio is over 15. Besides, in series [3], the inhibition at 3.125 µg/mL amounted to 99%. The compound further came in with an MIC in series [4] of 3.12 µg/mL (≈ 5.65 µM). Further, the cytotoxicity at 72 h, 50 ug/mL in series [5] came out at 40.4%.

In series [4], `CNc1nc(-c2ccc(CCN3CCN(CCCN4CCN(c5ccccn5)CC4)CC3)cc2)cs1` displayed an MIC of 12.5 µg/mL (≈ 24.7 µM).

As for `NNC(=O)c1ccncc1` [ISONIAZID], the lowest concentration to inhibit growth in series [4] (MIC) was 0.05 µg/mL (≈ 0.365 µM).

`CNc1nc(-c2ccc(CCN3CCN(CCCN4CCN(c5ccccc5)CC4)CC3)cc2)cs1`: the MIC in series [4] was 50 µg/mL (≈ 99.1 µM).

Take `Nc1nc(-c2ccc(CCN3CCN(CCCCN4CCN(c5ccc([N+](=O)[O-])cc5)CC4)CC3)cc2)cs1`: in series [4], inhibition of growth (MIC) required 12.5 µg/mL (≈ 22.7 µM). This MIC is about 4-fold lower than that of the compound before.

Turning to `Nc1nc(-c2ccc(CCN3CCN(CCCN4CCN(c5ccccc5)CC4)CC3)cc2)cs1`, the IC50 at 72 h in series [1] was over 50 µg/mL. Also, the selectivity ratio in series [2] is over 15. The inhibition at 3.125 µg/mL in series [3] is 99%. Also, in series [4], 3.12 µg/mL (≈ 6.37 µM) was the least that counted as inhibitory (MIC). For the same compound, in series [5], the cytotoxicity at 72 h, 50 ug/mL was found to be 35.6%.

In the case of `Nc1nc(-c2ccc(CCN3CCN(CCCN4CCN(c5ccc([N+](=O)[O-])cc5)CC4)CC3)cc2)cs1`, the IC50 at 72 h in series [1] is over 50 µg/mL. The selectivity ratio in series [2] is over 7. The same compound displayed a minimal inhibitory concentration (MIC) in series [4] of 6.25 µg/mL (≈ 11.7 µM). Moreover, the cytotoxicity at 72 h, 50 ug/mL in series [5] is 36.5%. For the same compound, the inhibition at 6.25 µg/mL in series [6] turned out to be 99%.

Consider `CNc1nc(-c2ccc(CCN3CCN(CCCN4CCN(c5ccc([N+](=O)[O-])cc5)CC4)CC3)cc2)cs1`, for which the lowest concentration to inhibit growth in series [4] (MIC) was 12.5 µg/mL (≈ 22.7 µM).

Take `Nc1nc(-c2ccc(CCN3CCN(CCCN4CCN(C(c5ccccc5)c5ccccc5)CC4)CC3)cc2)cs1`: the IC50 at 72 h in series [1] was over 50 µg/mL. Also, in series [2], the selectivity ratio was over 15. In addition, the inhibition at 3.125 µg/mL in series [3] amounted to 99%. Moreover, the minimal inhibitory concentration (MIC) in series [4] was found to be 3.12 µg/mL (≈ 5.38 µM). In series [5], the cytotoxicity at 72 h, 50 ug/mL worked out at 38.4%.

On to `Nc1nc(-c2ccc(CCN3CCN(CCCCN4CCN(c5ccccc5)CC4)CC3)cc2)cs1`, for which it took 25 µg/mL (≈ 49.5 µM) to inhibit growth in series [4] (MIC).

Consider `CO[C@H]1/C=C/O[C@@]2(C)Oc3c(C)c(O)c4c(O)c(c(/C=N/N5CCN(C)CC5)c(O)c4c3C2=O)NC(=O)/C(C)=C\C=C\[C@H](C)[C@H](O)[C@@H](C)[C@@H](O)[C@@H](C)[C@H](OC(C)=O)[C@@H]1C` [RIFAMPIN], for which inhibition of growth in series [4] (MIC) required 0.1 µg/mL (≈ 0.122 µM).

On to `CNc1nc(-c2ccc(CCN3CCN(CCCCN4CCN(c5ccccc5)CC4)CC3)cc2)cs1`, for which, in series [4], the MIC worked out at 12.5 µg/mL (≈ 24.1 µM). Against the preceding compound, the MIC is about 120-fold higher.
